High-throughput results as filed in PubChem.
TRPC6 act: activators of mouse TRPC6 channel. HEK293-TRPC6 membrane potential dye fluorescence; active compounds read high. 310,000 compounds, 0.13% hits. Q61143. AID 2550. B-score at 10 µM;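 active means B-score of the integrated fluorescence ratio above library mean plus 3 SD, and starting fluorescence ratio within library mean plus 5 SD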;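 further: higher score means more depolarization so channel activation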
Target sequence (Q61143 whole entry, looked up): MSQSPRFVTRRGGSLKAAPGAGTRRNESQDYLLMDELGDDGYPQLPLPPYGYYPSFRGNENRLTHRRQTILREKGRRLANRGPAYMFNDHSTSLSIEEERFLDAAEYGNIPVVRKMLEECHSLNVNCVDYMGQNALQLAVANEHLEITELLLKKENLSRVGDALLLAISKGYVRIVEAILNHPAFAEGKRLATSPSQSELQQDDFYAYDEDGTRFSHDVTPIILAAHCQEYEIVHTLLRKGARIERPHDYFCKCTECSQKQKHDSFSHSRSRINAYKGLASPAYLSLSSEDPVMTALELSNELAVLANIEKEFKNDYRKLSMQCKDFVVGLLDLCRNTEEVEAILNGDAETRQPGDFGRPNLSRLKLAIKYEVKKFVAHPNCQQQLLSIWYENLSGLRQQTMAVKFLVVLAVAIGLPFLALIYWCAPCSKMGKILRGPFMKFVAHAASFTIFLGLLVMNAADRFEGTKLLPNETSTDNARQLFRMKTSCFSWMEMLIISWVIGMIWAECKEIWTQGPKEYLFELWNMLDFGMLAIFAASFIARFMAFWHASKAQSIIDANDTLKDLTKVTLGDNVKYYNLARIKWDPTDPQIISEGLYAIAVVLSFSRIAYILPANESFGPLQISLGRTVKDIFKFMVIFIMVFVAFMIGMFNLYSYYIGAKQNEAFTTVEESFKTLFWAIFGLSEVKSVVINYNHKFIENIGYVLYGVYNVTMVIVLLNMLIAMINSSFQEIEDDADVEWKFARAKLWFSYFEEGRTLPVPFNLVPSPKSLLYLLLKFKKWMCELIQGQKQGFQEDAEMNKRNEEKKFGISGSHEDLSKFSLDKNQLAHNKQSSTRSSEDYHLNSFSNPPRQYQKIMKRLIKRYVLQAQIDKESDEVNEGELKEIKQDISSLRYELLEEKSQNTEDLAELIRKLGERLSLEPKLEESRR
TRPC4 act: activators of mouse TRPC4 channel; HEK293 TRPC4beta/mu-opioid, Fluo4 calcium fluorescence; active compounds read high; B-score at 10 µM; 310,000 compounds, 0.49% hits; AID 2237;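 active means B-score above 5 SD of library B-scores, and initial fluorescence ratio not above library mean plus 5 SD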;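 further: positive B-score marks a calcium rise read as TRPC4 activation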
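Material: HEK293 stable line with TRPC4beta plus mu-opioid receptor; technique: Fluo4 calcium-sensitive dye fluorescence, kinetic, 1 Hz baseline; timing: Fluo4 dye loading 45 min at room temperature, 110 s recording; controls: assay buffer as low control, maximal DAMGO as high control; read-out: integrated baseline-normalised fluorescence ratio, converted to per-well B score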
TRPC4 block: blocks the mouse TRPC4 cation channel. Q9QUQ5. HEK293 TRPC4beta/mu-opioid, DAMGO-evoked Fluo4 calcium flux; active compounds read low. B-score at 10 µM. 300,000 compounds, 0.39% hits;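 active means B-score over 3 SD under the library average, no early fluorescence shift, positive overall ratio signal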
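material = TRPC4beta/mu-opioid receptor HEK293 cell line | probe or stimulus = sequential submaximal and maximal DAMGO stimulation | compound dosing = one concentration per compound | measured by = Fluo4 Ca2+ flux fluorescence | evaluation = integrated fluorescence ratio relative to baseline, converted to per-well B score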
TRPC4 potent: allosteric potentiators of mouse TRPC4 channel | AID 2227 | HEK293 TRPC4beta/mu-opioid, DAMGO EC20, Fluo-4 Ca2+ flux; active compounds read high | 310,000 compounds, 0.42% hits | B-score at 10 µM | Q9QUQ5;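 active means B-score of calcium response area above 5 SD of library B-scores, with initial fluorescence ratio within 5 SD of library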
TRPC6 inhibitor: mouse TRPC6 channel inhibition; Q61143; HEK293-TRPC6, membrane potential dye, ACh-evoked depolarization; active compounds read low; B-score at 10 µM; 310,000 compounds, 1.1% hits;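 active means B-score under library mean minus 3 SD, initial fluorescence not abnormally high, positive integrated signal ratio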;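 further: B-score derived from integrated fluorescence ratio over the kinetic read; more negative B-score means stronger inhibition of depolarization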
Of the large screens only hits and unclear results are named; the others gave an inactive call. Rows were chosen to be rich in hits. Some 2.3% of all compounds tested hit in one or more screens of this group.

Cn1c(=O)c2c(nc(N3CCOCC3)n2CC(=O)C23CC4CC(CC(C4)C2)C3)n(C)c1=O	none
Cc1[nH]c2ccccc2c1C(=O)CN1CCCCC1CCO (stereo not given)	none
NC(=O)NC(=O)COC(=O)CCSc1ccccc1	none
CC(=O)O[C@@H]1[C@@H](OC(C)=O)[C@H](n2ccc3cc([N+](=O)[O-])ccc32)OC[C@@H]1OC(C)=O	none
C/C(=N/NC(=O)CN1CCN(S(=O)(=O)c2ccc(Br)cc2)CC1)c1ccco1	none
Cn1ccnc1SCC(=O)Nc1nc2c(F)c(F)c(F)cc2s1	none
CN(C)C(CNC(C(=O)Nc1ccc([N+](=O)[O-])cc1Br)c1ccccc1)c1ccccc1 (stereo not given)	TRPC4 act 74
CC1CCN(C(=O)CN(Cc2ccccc2)S(C)(=O)=O)CC1	none
CCOC(CCNC(=O)c1cn(CC(C)C)c(=O)c2c1c1ccccc1n2C)OCC	none
CN(Cc1ccccc1)C(=O)c1ccc(NC(=O)C2=CSCCO2)cc1	none
O=C(O)CCC1c2cc3c4cc2OC2Oc5cc6c(cc51)C(CCC(=O)O)c1cc5c7cc1OC(O6)c1cc6cc(c1)Oc1cc(cc(C(=O)O)c1)Oc1cc8cc(c1)C(Oc1cc(c(cc1C5CCC(=O)O)C3CCC(=O)O)OC(O4)c1cc(cc(c1)Oc1cc(cc(C(=O)O)c1)O8)Oc1cc(cc(C(=O)O)c1)Oc1cc(cc2c1)Oc1cc(cc(C(=O)O)c1)O6)O7 (stereo not given)	TRPC6 act 186, TRPC4 act 43
CCC(=O)N1CCc2cc(S(=O)(=O)NCCN3CCCCC3CC)ccc21 (stereo not given)	TRPC4 block -9
CCOC(=O)N1CCN(C(=O)C(C)c2ccc([N+](=O)[O-])cc2)CC1 (stereo not given)	none
CCn1c(-c2ccc(N)cc2)nc2ccccc21	TRPC4 act 71
COc1ccc(NC(=O)CCC(=O)c2ccc(C(C)C)cc2)cc1	none
COc1ccc(C2CC(c3ccccc3)=NN2C(=O)CCCC(=O)O)cc1 (stereo not given)	none
OCC1(CCc2ccccc2)CCN(Cc2cccn2-c2cccnc2)CC1	TRPC4 act 57
CC1CC(C)CN(CCCNS(=O)(=O)c2ccc3c(c2)CCN3C(=O)C2CC2)C1 (stereo not given)	TRPC4 act 66
CCOC(=O)C1(CCCc2ccccc2)CCN(Cc2cnn(C)c2)CC1	TRPC4 act 120
CC1CC(C)CN(CCCNC(=O)c2ccc3c(c2)N(Cc2ccccc2)C(=O)c2ccccc2S3=O)C1 (stereo not given)	TRPC4 act 85
Cc1ccc(Cn2c(=N)c(C(=O)NC3CCCC3)cc3c(=O)n4ccccc4nc32)cc1	TRPC4 act 66, TRPC4 potent 78
c1ccc(-c2nc(NCc3cccnc3)c3ccccc3n2)cc1	TRPC4 block -6
Cc1cc(C)c(S(=O)(=O)c2ccccc2C)c(OCC(C)(C)C)n1	TRPC4 block -6
O=c1c2c3c(sc2nc(NCCO)n1-c1ccccc1)CCCC3	none
Cc1ccc(C2(CCNC(C)c3cccs3)CCOC(C(C)C)C2)cc1 (stereo not given)	TRPC4 act 44
CC(C)c1cc2c(c(O)c1O)[C@@]13CCCC(C)(C)C1CC2OC3=O (stereo not given in full)	none
COc1ccc(-c2[nH]ncc2CN(CCO)Cc2cccs2)c(F)c1	none
COc1cccc(-c2nn(C)c3sc(C(=O)NCc4ccco4)cc23)c1	none
COCCN1CCN(c2c(C)c(C)nc3cc(-c4cccc(OC)c4)nn23)CC1	TRPC4 act 48
CCOC(=O)C1(CCOc2ccccc2)CCN(Cc2ccc(COC)o2)CC1	none
COc1ccc(S(=O)(=O)N2CCCC(C(=O)NC3CC3)C2)cc1Cl (stereo not given)	none
CCOC(=O)C1=NN(C(=O)c2cccc(Br)c2)C(O)(C(C)(C)C)C1 (stereo not given)	TRPC4 act 180
COc1cccc(-n2cnc3c(sc4nc(N5CCOCC5)c5c(c43)CCCC5)c2=O)c1	none
CN(C)CCN(C(=O)CN1C(=O)c2ccccc2C1=O)c1nc2cc3c(cc2s1)OCO3	none
O=C(O)C(Cc1ccccc1)N1C(=O)/C(=C/c2ccccc2)SC1=S (stereo not given)	none
O=C(CC1C(=O)NCCN1Cc1cccc(Oc2ccccc2)c1)NCCc1cscn1 (stereo not given)	none
CCOc1cc(CNCCCN2CCOCC2)cc(Br)c1OCC(=O)Nc1cccc(C(F)(F)F)c1	TRPC4 block -6
Cc1ccc(C)c(SCC(=O)OCC(=O)NCCNC(=O)COC(=O)CSc2cc(C)ccc2C)c1	none
C=CCn1nnnc1SCC(=O)Nc1cccc(C(F)(F)F)c1	none
Cc1ccc(NC(=O)CSc2nc3ccccc3c(=O)n2CCCC(=O)N2CCCC2)cc1	none
Clc1ccc(-n2cc(-c3ccc(Br)cc3)[n+]3c2CCCCC3)cc1	TRPC4 block -6
CCCCCCCOC(=O)C[N+](C)(C)CCOC1CC2CCC1(C)C2(C)C (stereo not given)	none
CCCn1c(=N)c(C(=O)NCC2CCCO2)cc2c(=O)n3cccc(C)c3nc21 (stereo not given)	none
CCCc1[nH]nc2c1C(CCc1ccccc1)C(C#N)=C(N)O2 (stereo not given)	TRPC4 potent 13
O=c1ccc(-c2ccc(S(=O)(=O)NCC3CCN(Cc4cccc(F)c4)CC3)s2)n[nH]1	TRPC4 potent 10
CSc1nc(SCC(=O)NCc2ccco2)c2c3c(sc2n1)CN(C)CC3	none
CN1CCN(CC(=O)N2c3ccccc3C(=O)Nc3cccnc32)CC1	TRPC6 inhibitor -6
Cc1ccc(S(=O)(=O)NCCC(=O)NCC(c2ccco2)N2CCCCC2)cc1C (stereo not given)	TRPC4 act 72, TRPC4 block -6
CCOC(=O)C1(CCOc2ccccc2)CCN(Cc2ccc(C)o2)CC1	TRPC4 block -6
COc1ccc(CCNCc2c(OC)ccc3ccccc23)cc1OC	none
CN1CCN(CC(O)Cn2c3ccccc3c3ccccc32)CC1 (stereo not given)	none
CCC1CCCCN1C(=O)c1cc(COc2ccc(-n3cncn3)cc2)on1 (stereo not given)	none
Cc1ccc2c(c1)C1CN(C)CCC1N2C(=S)NC(=O)c1ccc(Br)cc1 (stereo not given)	TRPC4 potent 17
CC(=O)N1CCc2cc(Br)cc(S(=O)(=O)NCCCN(C)Cc3ccccc3)c21	TRPC4 act 119
Cc1cc(C)n(S(=O)(=O)c2ccc(C(C)(C)C)cc2)n1	TRPC6 inhibitor -6.56
COc1ccc(Sc2nc(-c3ccccc3)ncc2C(=O)O)cc1	TRPC4 block -7
Cc1ccc(-n2c(SCc3cc(=O)n4ccsc4n3)nnc2-c2cccnc2)c(C)c1	TRPC4 block -7
O=C(NCCC1=CCCCC1)C1CCN(S(=O)(=O)c2cccc3nsnc23)CC1	none
CCc1nc2ccc(C(=O)NC3CCC(C)CC3)cc2nc1CC (stereo not given)	none
C/C(=N\Nc1nc2ccccc2[nH]1)c1ccc(Cl)s1	none
CC(C)Cn1c(N)c(C=O)c(=O)[nH]c1=O	none
C/C(=N\NC(=O)CNC(=O)c1cccc(F)c1)c1ccc2ccccc2c1	none
CC1CC(C)CN(CCCNC(=O)c2ccc3c(SCC(=O)O)c4c(nc3c2)CCC4)C1 (stereo not given)	TRPC4 act 76
CC1(C)CC(=O)C(C(C2=C(O)CC(C)(C)CC2=O)c2ccc(Br)s2)C(=O)C1 (stereo not given)	TRPC4 potent 10
CSCCC(NS(=O)(=O)/C=C/c1ccccc1)C(=O)NCCc1ccc(S(N)(=O)=O)cc1 (stereo not given)	none
